Assay results: ChEMBL document CHEMBL5543129, “Peptide Inhibitor Targeting the Extraterminal Domain in BRD4 Potently Suppresses Breast Cancer Both In Vitro and In Vivo” (J Med Chem, 2024)
Active and inactive are the calls of the source. The calls are words filed in the database; no cut-off is given here. Square brackets hold non-standard residues; d marks the D form. Peptide text beside a SMILES is read from it. Hyp = O=C(O)[C@@H]1C[C@@H](O)CN1; Ahx = NCCCCCC(=O)O

Experiments:
[1] = target: T1, von Hippel-Lindau disease tumor suppressor/Bromodomain-containing protein 4 (Homo sapiens) (UniProt O60885+P40337); assay: PROTAC activity at VHL/His-tagged BDR4 ET domain (1047 to 1362 residues) (unknown origin) transfected in MCF7 cells assessed as degradation by measuring fold change in remaining BRD4 level at 20 uM incubated for 24 hrs by immunoblotting analysis (reference value: […]); assay type: cell-based
[2] = target: T2, von Hippel-Lindau disease tumor suppressor/Bifunctional arginine demethylase and lysyl-hydroxylase JMJD6 (Homo sapiens) (UniProt P40337+Q6NYC1); assay: Protac activity at VHL/JMJD6 in human MCF7 cells assessed as degradation by measuring fold change in remaining JMJD6 level at 10 uM incubated for 24 hrs in presence of MG132 by immunoblotting analysis (reference value: […]); assay type: cell-based
[3] = target: T1, von Hippel-Lindau disease tumor suppressor/Bromodomain-containing protein 4 (Homo sapiens); assay: PROTAC activity at VHL/BDR4 ET domain in human MCF7 cells assessed as degradation by measuring fold change in remaining BRD4 level at 10 uM incubated for 24 hrs by immunoblotting analysis (reference value: […]); assay type: cell-based
Mus musculus = assay: Downregulation of c-Myc mRNA expression in BALB/c mouse tumor xenografted with human MCF7 cells at 25 mg/kg, ip administered every 2 days by RT-qPCR analysis; assay type: functional, organism-based
Method in brief: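 Female BALB/c nude mice (4–6 weeks) implanted subcutaneously with 5 × 10^6 cells in PBS. For MCF7 grafts, estrogen (E2, 10–2 M) is brushed on every 2 days. Treatment starts at ~50 mm3 after randomization, with peptide in normal saline ip every 2 days. Tumour mRNA is measured by RT-qPCR.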

MDA-MB-231 = assay: Antitumor activity against human MDA-MB-231 cells xenografted in BALB/c nude mouse assessed as reduction in tumor volume at 12.5 mg/kg, ip administered every 2 days in presence of 50 mg/kg JQ1; assay type: functional, organism-based
Method in brief: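 Female BALB/c nude mice given 5 × 10^6 cells sc (MCF7 mice with E2 10^-2 M every 2 days), randomised at ~50 mm3. Peptide 12.5 mg/kg ip (saline) every 2 days, plus JQ1 50 mg/kg ip (DMSO/10% HPBCD 1:10) every 2 days or iJMJD6 12.5 mg/kg ip (DMSO/PBS 1:20). Caliper volume every 2 days; tumours weighed at the end.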

[4] = target: T1, von Hippel-Lindau disease tumor suppressor/Bromodomain-containing protein 4 (Homo sapiens); assay: PROTAC activity at VHL/His-tagged BDR4 ET domain (471 to 730 residues) (unknown origin) transfected in MCF7 cells assessed as degradation by measuring fold change in remaining BRD4 level at 20 uM incubated for 24 hrs by immunoblotting analysis (reference value: […]); assay type: cell-based
[5] = target: T1, von Hippel-Lindau disease tumor suppressor/Bromodomain-containing protein 4 (Homo sapiens); assay: PROTAC activity at VHL/His-tagged BDR4 ET domain (1047 to 1362 residues) (unknown origin) transfected in MCF7 cells assessed as degradation by measuring fold change in remaining BRD4 level at 10 uM incubated for 12 hrs by immunoblotting analysis (reference value: […]); assay type: cell-based
[6] = target: T1, von Hippel-Lindau disease tumor suppressor/Bromodomain-containing protein 4 (Homo sapiens); assay: PROTAC activity at VHL/His-tagged BDR4 ET domain (1 to 470 residues) (unknown origin) transfected in MCF7 cells assessed as degradation by measuring fold change in remaining BRD4 level at 10 uM incubated for 12 hrs by immunoblotting analysis (reference value: […]); assay type: cell-based
[7] = target: T1, von Hippel-Lindau disease tumor suppressor/Bromodomain-containing protein 4 (Homo sapiens); assay: PROTAC activity at VHL/His-tagged BDR4 ET domain (601 to 683 residues) (unknown origin) transfected in MCF7 cells assessed as degradation by measuring fold change in remaining BRD4 level at 20 uM incubated for 24 hrs by immunoblotting analysis (reference value: […]); assay type: cell-based
[8] = target: T2, von Hippel-Lindau disease tumor suppressor/Bifunctional arginine demethylase and lysyl-hydroxylase JMJD6 (Homo sapiens); assay: PROTAC activity at VHL/JMJD6 in human MCF7 cells assessed as degradation by measuring fold change in remaining JMJD6 level at 10 uM incubated for 24 hrs in presence of TAT by immunoblotting analysis relative to TAT/TAT-PROTAC; assay type: cell-based
Method in brief: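 MCF7 cells were left untreated or given TAT, TAT-PROTAC, TAT-PiET or the PROTAC peptide (each 10 μM) for 24 h. Lysates were immunoblotted with β-actin for loading. Three repeats, quantified in the Supporting Table.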

[9] = Toxicity in BALB/c mouse xenografted with human MCF7 cells assessed as change in spleen at 12.5 mg/kg, ip administered every 2 days in presence of 12.5 mg/kg JMJD6 inhibitor; assay type: organism-based; conditions: in vivo, 48 h
Method in brief: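 Female BALB/c nude mice carried MCF7 xenografts (5 × 10^6 cells sc, E2 10–2 M brushed every 2 days) and were randomized at about 50 mm3. Peptide was given at 12.5 mg/kg ip every 2 days, and iJMJD6 (DMSO/PBS 1:20) at 12.5 mg/kg ip every other day, alone or combined. Body and organ weights were recorded.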

[10] = target: T1, von Hippel-Lindau disease tumor suppressor/Bromodomain-containing protein 4 (Homo sapiens); assay: PROTAC activity at VHL/His-tagged BDR4 ET domain (471 to 730 residues) (unknown origin) transfected in MCF7 cells assessed as degradation by measuring fold change in remaining BRD4 level at 5 uM incubated for 24 hrs by immunoblotting analysis (reference value: […]); assay type: cell-based
[11] = target: T1, von Hippel-Lindau disease tumor suppressor/Bromodomain-containing protein 4 (Homo sapiens); assay: PROTAC activity at VHL/His-tagged BDR4 […] (unknown origin) transfected in MCF7 cells assessed as degradation by measuring fold change in remaining BRD4 level at 10 uM incubated for 12 hrs by immunoblotting analysis (reference value: […]); assay type: cell-based
[12] = target: T2, von Hippel-Lindau disease tumor suppressor/Bifunctional arginine demethylase and lysyl-hydroxylase JMJD6 (Homo sapiens); assay: Protac activity at VHL/JMJD6 in human MCF7 cells assessed as degradation by measuring fold change in remaining JMJD6 level at 10 uM incubated for 6 hrs by immunoblotting analysis (reference value: […]); assay type: cell-based
[13] = target: T1, von Hippel-Lindau disease tumor suppressor/Bromodomain-containing protein 4 (Homo sapiens); assay: PROTAC activity at VHL/BDR4 ET domain in human MCF7 cells assessed as degradation by measuring fold change in remaining BRD4 level at 5 uM incubated for 24 hrs by immunoblotting analysis (reference value: […]); assay type: cell-based
[14] = Downregulation of JMJD6 protein expression in human MCF7 cells assessed as fold change in remaining JMJD6 level at 10 uM incubated for 24 hrs by immunoblotting analysis (reference value: 1); assay type: functional
Method in brief: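 Cells treated with peptide (10 μM) for 24 h. Lysates in Tris/NaCl/EDTA/1% Triton X-100, run on 10% SDS-PAGE and immunoblotted with ECL detection. β-actin as loading control. Three repeats, quantified against untreated cells.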

MCF7 = assay: Cytotoxicity against human MCF7 cells incubated for 1 week by CellTiter 96 Aqueous One Solution based assay; assay type: functional, cell-based; conditions: MCF7, 168 h
Method in brief: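 Cells (2 × 10^3/well, DMEM + 10% FBS, 37 °C, 5% CO2) treated with a concentration gradient of peptide for 1 week. MTS reagent added for 1 h, absorbance read at 490 nm, EC50 derived.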

BT-549 = assay: Cytotoxicity against human BT-549 cells incubated for 1 week by CellTiter 96 Aqueous One Solution based assay; assay type: functional, cell-based; conditions: BT-549, 168 h
Method in brief: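 Cells grown in RPMI-1640 (T47D, BT549) or DMEM (MDA-MB-231) with 10% FBS, 37 °C, 5% CO2. Seeded 2 × 10^3/well, exposed to a gradient concentration of peptide for 1 week. MTS-type reagent added 20 μL per 100 μL medium, 1 h at 37 °C, absorbance read at 490 nm. EC50 derived from the concentration–response curve.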

T1 sequence (P40337 whole entry, looked up, other chains not shown, the tested form may be a part): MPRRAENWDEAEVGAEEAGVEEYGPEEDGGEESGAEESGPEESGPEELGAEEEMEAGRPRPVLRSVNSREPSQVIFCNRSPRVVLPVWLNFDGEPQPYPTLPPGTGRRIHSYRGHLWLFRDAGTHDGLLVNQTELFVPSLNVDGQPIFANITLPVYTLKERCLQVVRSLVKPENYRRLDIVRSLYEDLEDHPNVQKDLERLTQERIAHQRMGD

| Molecule | fold change (FC) [1] | fold change (FC) [2] | fold change (FC) [3] | Activity (Mus musculus) | Activity (MDA-MB-231) | fold change (FC) [4] | fold change (FC) [5] | fold change (FC) [6] | fold change (FC) [7] | fold change (FC) [8] | Activity [9] | fold change (FC) [10] | fold change (FC) [11] | fold change (FC) [12] | fold change (FC) [13] | fold change (FC) [14] | EC50 (MCF7) | EC50 (BT-549) |
| --- | --- | --- | --- | --- | --- | --- | --- | --- | --- | --- | --- | --- | --- | --- | --- | --- | --- | --- |
| CC[C@H](C)[C@H](NC(=O)[C@H](Cc1ccc(O)cc1)NC(=O)[C@@H]1C[C@@H](O)CN1C(=O)[C@H](C)NC(=O)[C@@H](NC(=O)CCCCCNC(=O)[C@H](CCC(=O)O)NC(=O)CNC(=O)[C@H](CS)NC(=O)[C@H](CCCCN)NC(=O)[C@H](Cc1ccccc1)NC(=O)[C@H](CCCCN)NC(=O)[C@H](CCC(N)=O)NC(=O)[C@H](CC(N)=O)NC(=O)[C@H](CCCNC(=N)N)NC(=O)[C@H](CCCNC(=N)N)NC(=O)[C@H](CCCNC(=N)N)NC(=O)[C@H](CCCNC(=N)N)NC(=O)[C@H](CCC(N)=O)NC(=O)[C@H](CCCNC(=N)N)NC(=O)[C@H](CCCNC(=N)N)NC(=O)[C@H](CCCCN)NC(=O)[C@H](CCCCN)NC(=O)[C@H](CCCNC(=N)N)NC(=O)CNC(=O)[C@@H](N)Cc1ccc(O)cc1)[C@@H](C)CC)C(=O)O (H-YGRKKRRQRRRRNQKFKCGE[Ahx]IA[Hyp]YI-OH) | 1.05 | 0.88 | 0.26 | Active | Active | 0.6 | 1.11 | 1.11 | 0.37 | 0.61 | Non-Toxic | 0.8 | 0.99 | 0.89 | 0.35 | 0.5 | – | – |
| H-YGRKKRRQRRRRNQKFKCGE-OH | – | – | – | Active | Active | – | – | – | – | – | Non-Toxic | – | – | – | – | 0.91 | 8.13 µM | 32.3 µM |
